{"source": "ChEMBL document CHEMBL4842338", "about": "“System-oriented optimization of multi-target 2,6-diaminopurine derivatives: Easily accessible broad-spectrum antivirals active against flaviviruses, influenza virus and SARS-CoV-2” (Eur J Med Chem, 2021)", "key": {"Influenza A virus [1]": {"system": "Influenza A virus", "assay": "Antiviral activity against Influenza A Puerto Rico/8/34/H1N1 infected in human A549 cells assessed as reduction in viral protein expression at 20 uM treated for 24 hrs pdp viral adsorption followed by staining with anti-Flu antibody observed at 24 hrs post infection by In-cell western assay", "type": "functional, organism-based", "details": "A/Puerto Rico/8/1934(H1N1)"}, "A549": {"system": "A549", "assay": "Cytotoxicity against human A549 cells assessed as reduction in cell viability measured after 24 hrs by MTT assay", "type": "cell-based", "details": "a549, 24 h"}, "[2]": {"assay": "Inhibition of DENV NS5-MTase domain using GpppA2'OMe-RNA74 as a substrate incubated for 30 mins by filter binding assay", "design": "species or system dengue virus type 2", "details": "read-out: IC50", "method_in_brief": "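MTase (1 μM) incubated with increasing inhibitor in 40 mM Tris-HCl pH 7.5, 5 mM DTT, 10 μM AdoMet ([3H]-labelled), 0.5 μM GpppA2′OMe-RNA74 substrate, 30 °C for 30 min; stopped in ice-cold 100 μM AdoHcy; DEAE filter binding, scintillation counting.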"}, "Zika virus": {"system": "Zika virus", "assay": "Antiviral activity against Zika virus H/PF/2013 infected in pre-seeded Huh-7 cells assessed as inhibition of viral replication incubated for 72 hrs by immunodetection based direct yield reduction assay", "type": "functional, organism-based", "details": "H/PF/2013, Huh-7, 72 h", "method_in_brief": "(§1)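 Direct yield reduction in Huh7 cells (7000/well), infected with 50 TCID₅₀ of DENV or ZIKV, or 25 TCID₅₀ of WNV. Adsorption 1 h at 37 °C, then virus removed and serial compound dilutions added. Incubated 72 h (DENV, ZIKV) or 48 h (WNV). Viral antigen immunodetected on the monolayer. IC₅₀ by non-linear regression, mean of three experiments. SI = CC₅₀ (Huh7, CellTiter-Glo luminescence)/IC₅₀.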"}, "Influenza A virus [3]": {"system": "Influenza A virus", "assay": "Antiviral activity against Influenza A virus (A/parrot/Ulster/73(H7N1)) infected in human A549 cells assessed as reduction in viral protein expression at 20 uM treated for 2 to 6 hrs post infection and measured following infection of MDCK cells with supernatant for 24 hrs by time-of-addition assay", "type": "functional, organism-based", "details": "time 2-6 hrs"}, "Huh-7": {"system": "Huh-7", "assay": "Effect on formation of DENV replication complex in human Huh-7 cells assessed as reduction in expression of NS5 at 50 uM measured after 8 to 24 hrs by DAPI staining based confocal microscopy analysis", "type": "functional, cell-based", "details": "time 8-24 hrs", "method_in_brief": "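Huh-7 cells (1 × 10⁴) on coverslips infected with DENV-2 (MOI 0.05), treated (100 or 50 μM as listed), fixed in 4% paraformaldehyde at 8, 12, 16, 24 h; anti-NS3/anti-NS5 with Alexa 488/568 secondaries, DAPI; confocal, 5 random fields at 40×; % positive cells; 2-way ANOVA with Dunnett.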"}, "SARS-CoV-2 [4]": {"system": "SARS-CoV-2", "assay": "Antiviral activity against SARS-COV 2 infected in human Calu-3 cells assessed as inhibition of viral replication at MOI of 0.01 followed by removal of test compound after cell virus adsorption incubated for 72 hrs by ENTRY-DYRA method", "type": "functional, organism-based", "details": "Severe acute respiratory syndrome coronavirus 2, Calu-3, 72 h"}, "[5]": {"assay": "Selectivity index, ratio of CC50 for human Huh-7 cells to IC50 for West Nile virus lineage 1 (Italy/2009) infected in pre-seeded Huh-7 cells assessed as inhibition of viral replication incubated for 48 hrs by immunodetection based plaque reduction assay", "type": "toxicity, cell-based", "details": "read-out: Selectivity Index"}, "dengue virus type 2": {"system": "dengue virus type 2", "assay": "Antiviral activity against Dengue virus serotype 2 New Guinea C infected in pre-seeded Huh-7 cells assessed as inhibition of viral replication incubated for 72 hrs by immunodetection based plaque reduction assay", "type": "functional, organism-based", "details": "Huh-7, 72 h"}, "West Nile virus": {"system": "West Nile virus", "assay": "Antiviral activity against West Nile virus lineage 1 (Italy/2009) infected in pre-seeded Huh-7 cells assessed as inhibition of viral replication incubated for 48 hrs by immunodetection based plaque reduction assay", "type": "functional, organism-based", "details": "Huh-7, 48 h"}, "Influenza A virus [6]": {"system": "Influenza A virus", "assay": "Antiviral activity against Influenza A virus (A/California/04/2009(H1N1)) infected in human A549 cells assessed as reduction in viral protein expression at 20 uM treated for 2 to 6 hrs post infection and measured following infection of MDCK cells with supernatant for 24 hrs by time-of-addition assay", "type": "functional, organism-based", "details": "time 2-6 hrs"}, "[7]": {"assay": "Cytotoxicity against African green monkey Vero E6 cells infected with SARS-COV-2 by celltiter-glo luminescent cell viability assay", "type": "cell-based, Vero C1008", "details": "chlorocebus sabaeus, Vero E6 cells infected with SARS-COV-2", "method_in_brief": "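Compound-exposed cells assessed by CellTiter-Glo luminescence versus DMSO control; CC50 from dose-response.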"}, "SARS-CoV-2 [8]": {"system": "SARS-CoV-2", "assay": "Antiviral activity against SARS-COV 2 infected in quadruplicate Vero E6 cells with DYRA supernatant assessed as reduction in viral replication at 0.8 uM", "type": "functional", "details": "Severe acute respiratory syndrome coronavirus 2, Vero C1008"}, "[9]": {"assay": "Inhibition of full length Dengue virus 2 NS5 RNA dependent RNA polymerase incubated for 10 mins by picogreen staining based fluorescent analysis (Rvb= 0.32+/-0.05 uM)", "design": "species or system dengue virus type 2"}, "[10]": {"assay": "Selectivity index, ratio of CC50 for human Calu-3 cells infected with SARS-COV-2 to IC50 for SARS-COV 2 infected in human Calu-3 cells", "type": "toxicity, cell-based", "details": "read-out: Selectivity Index"}, "SARS-CoV-2 [11]": {"system": "SARS-CoV-2", "assay": "Antiviral activity against SARS-COV 2 infected in monkey Vero E6 cells assessed as inhibition of viral replication at MOI of 0.01 and incubated after 2 hrs post infection for 48 hrs by direct yield reduction assay", "type": "functional, organism-based", "details": "Severe acute respiratory syndrome coronavirus 2, Vero C1008"}, "[12]": {"assay": "Antioxidant activity assessed as inhibition of ABTS radical scavenging activity at 10 uM to 1 mM measured after 10 mins", "type": "functional", "method_in_brief": "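ABTS radical solution diluted in ethanol (1:100) to A734 0.70; 3.0 mL mixed with 30 μL sample in DMSO at 10 μM–1 mM; A734 read after exactly 10 min; ascorbic acid reference; % scavenging = (A0−As)/A0×100.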"}, "[13]": {"assay": "Selectivity index, ratio of CC50 for human Huh-7 cells to IC50 for Zika virus H/PF/2013 infected in pre-seeded Huh-7 cells assessed as inhibition of viral replication incubated for 72 hrs by immunodetection based direct yield reduction assay", "type": "toxicity, cell-based", "details": "read-out: Selectivity Index", "method_in_brief": "as §1"}, "[14]": {"assay": "Inhibition of full length ZIKV NS5-MTase domain using 7MeGpppAC4 as a substrate incubated for 30 mins by filter binding assay", "design": "species or system Zika virus"}, "Influenza A virus [15]": {"system": "Influenza A virus", "assay": "Antiviral activity against Influenza A Puerto Rico/8/34/H1N1 infected in human A549 cells assessed as inhibition of hemagglutinin expression at 20 uM treated for 1 hr during viral absorption followed by infection of fresh cell monolayer of A549 cells with supernatant for 24 hrs by In-cell western assay", "type": "functional", "details": "A/Puerto Rico/8/1934(H1N1)", "method_in_brief": "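A549 cells infected with PR8 H1N1 and given 20 μM compound: 2 h before infection (PRE), 1 h during adsorption (DUR), or 24 h after adsorption (POST); supernatants used to infect fresh monolayers for 24 h; anti-HA in-cell western; RFU as % of untreated infected; 3 replicates from two experiments.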"}, "Influenza A virus [16]": {"system": "Influenza A virus", "assay": "Antiviral activity against Influenza A Puerto Rico/8/34/H1N1 infected in human A549 cells assessed as inhibition of hemagglutinin expression at 20 uM treated immediately after infection for 2 to 6 hrs followed by maintaining cells in fresh medium without compound for 24 hrs followed by infecting monolayer MDCK cells with supernatant for 24 hrs by time-of-addition assay", "type": "functional, organism-based", "details": "A/Puerto Rico/8/1934(H1N1), time 2-6 hrs", "method_in_brief": "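A549 cells infected with PR8 H1N1 received 20 μM compound immediately after adsorption for 2, 4 or 6 h, then fresh medium to 24 h; supernatants infected fresh MDCK for 24 h; anti-HA in-cell western; RFU % vs untreated infected; 4 replicates from two experiments.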"}}, "note": "Calls of active or inactive are those of the source. The calls are words filed in the database; no cut-off is given here."}
{"smiles": "FC(F)(F)c1cccc(Nc2nc(NCCOc3ccccc3)nc3[nH]cnc23)c1", "values": [{"measurement": "Activity", "setting": "Influenza A virus [1]", "result": "Active"}, {"measurement": "CC50", "setting": "A549", "result": 106, "unit": "µM"}, {"measurement": "IC50", "setting": "[2]", "result": 112, "unit": "µM"}, {"measurement": "IC50", "setting": "Zika virus", "result": 0.8, "unit": "µM"}, {"measurement": "Activity", "setting": "Influenza A virus [3]", "result": "Active"}, {"measurement": "Activity", "setting": "Huh-7", "result": "Active"}, {"measurement": "IC50", "setting": "SARS-CoV-2 [4]", "result": 1.9, "unit": "µM"}, {"measurement": "selectivity ratio at 48 h", "setting": "[5]", "result": 51}, {"measurement": "IC50", "setting": "dengue virus type 2", "result": 0.9, "unit": "µM"}, {"measurement": "IC50", "setting": "West Nile virus", "result": 3.9, "unit": "µM"}, {"measurement": "Activity", "setting": "Influenza A virus [6]", "result": "Active"}, {"measurement": "CC50", "setting": "[7]", "result": 200, "unit": "µM"}, {"measurement": "inhibition at 0.8 µM", "setting": "SARS-CoV-2 [8]", "result": 83.5, "unit": "%"}, {"measurement": "IC50", "setting": "[9]", "result": 43.7, "unit": "µM"}, {"measurement": "selectivity ratio", "setting": "[10]", "result": 240}, {"measurement": "IC50", "setting": "SARS-CoV-2 [11]", "result": 53.4, "unit": "µM"}, {"measurement": "Activity", "setting": "[12]", "result": "Active"}, {"measurement": "selectivity ratio at 72 h", "setting": "[13]", "result": 250}, {"measurement": "IC50", "setting": "[14]", "result": "Not Active"}, {"measurement": "inhibition at 20 µM", "setting": "Influenza A virus [15]", "result": 50, "unit": "%"}, {"measurement": "Activity", "setting": "Influenza A virus [16]", "result": "Active"}]}
